Bioassay records deposited in PubChem BioAssay by several laboratories.
ASAP1 GAP inh = inhibitors of human ASAP1 ArfGAP activity; Q9ULH1; ASAP1-stimulated ARF1 GTP hydrolysis, GDP FP detection; inhibition, % at 16.5 µM; 0.19% of 360,000 active; AID 624377; in the data active means inhibition above about 25%;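 further: 0% = vehicle with enzyme and substrate and 100% = no enzyme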
Target sequence (Q9ULH1 325-724 limits assumed): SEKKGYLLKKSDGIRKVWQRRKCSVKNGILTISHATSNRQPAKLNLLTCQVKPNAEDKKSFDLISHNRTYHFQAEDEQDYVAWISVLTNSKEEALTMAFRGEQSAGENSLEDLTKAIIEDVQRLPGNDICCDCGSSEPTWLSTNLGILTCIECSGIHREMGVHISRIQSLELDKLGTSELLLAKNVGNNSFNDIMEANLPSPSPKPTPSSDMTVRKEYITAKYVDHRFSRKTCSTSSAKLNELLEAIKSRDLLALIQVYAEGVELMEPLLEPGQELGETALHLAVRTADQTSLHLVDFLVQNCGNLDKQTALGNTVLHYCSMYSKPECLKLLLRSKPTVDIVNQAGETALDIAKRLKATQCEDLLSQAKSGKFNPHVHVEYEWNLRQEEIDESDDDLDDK
procasp3 activ = procaspase-3 (human) activation; recombinant procaspase-3 D3A, Ac-DEVD-pNA absorbance 405 nm; activation, % at 8.5 µM; AID 463141; 0.11% of 330,000 active;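 active means activation above the mean of all tested compounds plus 3 SD, cut at about 21% in these data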;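 further: 0% = DMSO alone and 100% = DMSO wells spiked with extra 5 µM PC-3 D3A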
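Compound: 8.5 µM single point, 0.8% DMSO / Material: Autoprocessing-dead procaspase-3 D3A mutant enzyme / Timing: 1 h preincubation plus 2 h reaction at 25 °C / Medium: Zinc-free HEPES/NaCl buffer with 0.01% Triton X-100 at pH 7.4 / Technique: 405 nm absorbance of p-nitroaniline, reads at 0 and 120 min / Repeats: one well per compound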
ARFGAP1 inhibitor = inhibits rat ARF GTPase activating protein 1 | Q62848 | Arfgap1-stimulated ARF1 GTP hydrolysis, GDP FP detection | inhibition, % at 16.5 µM | 0.26% of 360,000 active;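 active means inhibition above a per-plate limit, mean inhibition of low control wells plus 3 SD, cut at about 25% in these data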;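 further: 0% = DMSO wells with enzyme and 100% = wells lacking Arfgap1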
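material = rat Arfgap1 catalytic domain, aa 1-136 | also added = human ARF1(Δ1-17)-GTP substrate | compound dosing = one concentration, 16.5 µM, DMSO 1.26% | times = GTP hydrolysis reaction 2 h at 25 °C | measured by = FP, GDP Alexa 633 tracer displaced from anti-GDP antibody, 620/688 nm | evaluation = percent inhibition of Arfgap1-stimulated GTP hydrolysis | replication = single well per compound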
procasp7 counter = activates human procaspase-7, counter-screen for procaspase-3 activators; P55210; recombinant procaspase-7, Ac-DEVD-pNA absorbance 405 nm; D23A/D198A/D206A triple mutant, cannot self-cleave; scale: DMSO 0, 5 µM enzyme 100; activation, % at 8.5 µM; 0.093% of 330,000 active; AID 463210;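 active means percent activation above the screen-wide mean plus 3 SD, cut at about 25% in these data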
Target sequence (P55210 whole entry D23A/D198A/D206A): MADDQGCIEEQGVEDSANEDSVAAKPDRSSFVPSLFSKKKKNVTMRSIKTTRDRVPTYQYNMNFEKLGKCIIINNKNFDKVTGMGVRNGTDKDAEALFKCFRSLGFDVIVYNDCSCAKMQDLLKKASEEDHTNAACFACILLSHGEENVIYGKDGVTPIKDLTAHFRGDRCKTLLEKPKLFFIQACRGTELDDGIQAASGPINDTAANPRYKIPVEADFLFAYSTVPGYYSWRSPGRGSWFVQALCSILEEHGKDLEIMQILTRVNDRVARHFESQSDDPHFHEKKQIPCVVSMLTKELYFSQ
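buffer or medium = Zinc-free HEPES/NaCl buffer, pH 7.4 | material = Procaspase-7 triple mutant (PC-7 D3A) | input = 2 µM procaspase-7 mutant as dispensed | signal = Epi-absorbance of released pNA at 405 nm, two timepoints | timing = 1 h preincubation, 2 h reaction | replicates = singlicate compound testing | evaluation = % activation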
LANA-H2A inh = blocks KSHV LANA binding to histone H2A/H2B. Q9QR71. cell-free LANA-H2A/H2B peptide, fluorescence polarization. inhibition, % (no concentration beside the values). 0.6% of 320,000 active; in the data active means inhibition mostly above about 10%, no sharp cut-off; inactive means mostly below about 6.7%
Yeast superoxide = lowers age-related superoxide in aged yeast cells; S. cerevisiae aged cells, superoxide DHE fluorescence; active compounds read low; superoxide response (% of plate mean), % at 10 µM; 0.18% of 330,000 active; AID 2690;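 active means superoxide response under a set limit, about three screen SD below normal, cut at about 65% in these data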;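 further: yeast aged for seven days with compound at 30 °C before DHE staining; 100% = average MFI of all compound-treated wells on the plate with controls excluded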
Numbers without * were called inactive; · = not tested or not shown; + = active, no number; ! = repeats disagree. The list is not random: actives were taken first. Their share in the collection is about 1.2%.

SMILES | ASAP1 GAP inh | procasp3 activ | ARFGAP1 inhibitor | procasp7 counter | LANA-H2A inh | Yeast superoxide
COc1cccc(C2CC(c3ccccc3Cl)Nc3nc(N)nn32)c1 (stereo not drawn) | -9 | -5 | 7 | 4 | -2 | 108
COc1cc(OC)cc(C(=O)NC(C(=O)Nc2ccc3c(c2)OCO3)C(C)C)c1 (stereo not drawn) | 7 | -3 | -5 | 0 | 11* | 101
Cc1cc(N2O[C@]34C=C[C@]25C[C@@H](O)CC[C@]5(C)C3CC[C@]2(C)[C@@H]([C@H](C)/C=C/[C@H](C)C(C)C)CC[C@H]24)no1 (stereo partly drawn) | 1 | -11 | -4 | -8 | · | 57*
CC(Oc1ccccc1)C(=O)NC1CCCCCCC1 (stereo not drawn) | -11 | -3 | -1 | 8 | 0 | 94
O=C(OCC(=O)c1ccc(Cl)cc1Cl)c1ccc2c(c1)C(=O)N(c1cccc3ncccc13)C2=O | 114* | -1 | -3 | -6 | 1 | 102
Cc1ccc(-c2csc(NC(=O)CCCc3cccs3)n2)cc1 | 4 | 3 | 7 | -1 | -9 | 122
COC/C=C/C1=CC2=CC(=O)C(C)(OC(=O)c3cnc4ccccc4n3)C(=O)C2=CN1CCN1CCOCC1 (stereo not drawn) | -7 | 1 | -3 | -12 | 18* | 94
Fc1ccccc1CN1CCCCCCC1 | -8 | -5 | 16 | -5 | -4 | 99
CN(C)c1ccc(CC(=O)N2CCCCC2c2cc(C(=O)Nc3ccccc3)no2)cc1 (stereo not drawn) | -1 | · | -5 | · | · | ·
COc1cccc(C2CC(c3ccc(Cl)cc3Cl)Nc3nc(N)nn32)c1 (stereo not drawn) | 7 | 0 | 7 | 6 | 10.0* | 96
CCCCCCCc1c(O)nc(SCC(=O)O)[nH]c1=O | 8 | 1 | 7 | 3 | 48* | 113
COc1cccc(Cl)c1NC(=O)N1CCN(c2cc(C)nc3ccccc23)CC1 | 2 | -5 | -1 | 4 | -3 | 97
Cc1cc(C)cc(NC(=O)CN2C(=O)NC(Cc3c[nH]c4ccccc34)C2=O)c1 (stereo not drawn) | -7 | -8 | 18 | -1 | -2 | 109
CC(Oc1ccccc1)C(=O)NC1CC(C)(C)NC(C)(C)C1 (stereo not drawn) | 10 | -5 | 4 | -6 | 17* | 106
Cc1csc(NC(=O)CCCc2cccs2)n1 | 11 | 2 | -4 | -1 | 181* | 105
OC(COc1cccc2ccccc12)CN1CCN(c2ccccc2)CC1 (stereo not drawn) | 10 | -2 | -7 | 9 | -4 | 94
O=C(CCc1nc(-c2ccccc2)no1)NCc1ccccc1CN1CCOCC1 | 2 | 2 | -2 | 4 | 26* | 122
CCn1c(O)c(/C=C2\C=Nc3ccccc32)sc1=O | -3 | -11 | 0 | -9 | 14* | 88
CCN(CC)CCCNC(=O)c1cc(-c2ccc(Cl)c(Cl)c2)on1 | · | 2 | · | 5 | 19* | 87
Fc1cccc(F)c1-n1c(CN2CCCC2)csc1=S | 0 | 7 | 0 | 0 | 33* | 95
C[C@H](O)[C@@H]1C(=O)N2CCc3c([nH]c4cccc(-c5ccccc5)c34)[C@@H]2C[C@@H]1N(C)C(=O)c1ccco1 | 14 | · | 6 | · | · | ·
COc1ccccc1N1CCN(CC(O)COc2cccc3ccccc23)CC1 (stereo not drawn) | -2 | -5 | 7 | 12 | 24*! | 94
CCCN1C(=O)c2n[nH]c(C)c2C1c1ccc2c(c1)OCO2 (stereo not drawn) | -13 | · | -3 | · | · | ·
Cc1cccc(Oc2ccccc2NC(=O)C2=COCCO2)c1 | 0 | 0 | -7 | 2 | + | 78
CCCCCc1c(C)nc(SCC(=O)O)[nH]c1=O | -11 | 0 | 6 | 4 | 4 | 94
SMILES | ASAP1 GAP inh | procasp3 activ | ARFGAP1 inhibitor | procasp7 counter | LANA-H2A inh | Yeast superoxide
CC(=O)Nc1ccc(S(=O)(=O)NCCC(=O)OCc2nc(N)nc(Nc3ccccc3C)n2)cc1 | · | 7 | · | -5 | 157* | 86
CC(C)[C@H](NC(=O)C1CC1)C(=O)N1CCC[C@H]1C(=O)NCc1ccccc1 | -2 | · | -4 | · | · | ·
Nc1ccn([C@@H]2O[C@H](C(=O)N3CCN(C(=O)C(F)(F)F)CC3)[C@@H](O)[C@H]2O)c(=O)n1 | -2 | · | 17 | · | · | ·
O=C(CCc1nc(-c2ccc(Cl)cc2)no1)NCc1ccccc1CN1CCOCC1 | -1 | 10 | 8 | 11 | -4 | 100
COC/C=C/C1=CC2=CC(=O)C(C)(OC(=O)c3cnc4ccccc4n3)C(=O)C2=CN1CCOC (stereo not drawn) | 20 | 0 | -2 | -6 | -2 | 93
O=C(CN1C(=O)NC2(CCc3ccccc32)C1=O)Nc1ccc(Cl)cc1F (stereo not drawn) | -2 | · | 6 | · | · | ·
COc1cccc(Cl)c1NC(=O)N1CCN(c2ccnc3cc(Cl)ccc23)CC1 | 0 | -3 | 4 | -1 | 40* | 118
COc1ccccc1N(Cc1ccccc1)S(=O)(=O)c1cccc(C(=O)Nc2ccc(C)cn2)c1 | -8 | -13 | 18 | -6 | -2 | 94
CC(C)=CCC[C@H](C)C[C@@H]1Cc2[nH]c(=S)[nH]c(=O)c2[C@@H](c2ccc(F)cc2)O1 | -7 | · | -1 | · | · | ·
COc1cccc(Nc2nc(C(N)C3CCCCC3)cs2)n1 (stereo not drawn) | -9 | · | -8 | · | · | ·
O=c1ccc2cccc([N+](=O)[O-])c2[nH]1 | -1 | · | 4 | · | · | ·
C(=C\c1ccccc1)/CSc1nnc(-c2ccccn2)n1Cc1ccco1 | -4 | -11 | 10 | -10 | -3 | 94
Nc1[nH]c(C(=O)c2ccccc2)c(-c2ccc3ccccc3c2)c1C(=O)NCc1ccc(F)cc1 | -6 | · | 4 | · | · | ·
O=C(CN1C(=O)NC(Cc2c[nH]c3ccccc23)C1=O)Nc1cccc(S(=O)(=O)N2CCOCC2)c1 (stereo not drawn) | 8 | 1 | -12 | -8 | 25* | 90
COC(=O)C1=C(C)N(C)C(=NCc2ccc3c(c2)OCO3)NC1c1ccc(Cl)cc1 (stereo not drawn) | 3 | · | -4 | · | · | ·
COC(=O)CC1=C(C(=O)OC)C(c2cc(OC)c(OC)cc2OC)C(C#N)=C(N)O1 (stereo not drawn) | -1 | 15 | 9 | -2 | 14* | 84
COc1ccc(CNC(=O)c2cn(Cc3ccccc3OC)c(=O)s2)cc1 | 19 | · | 1 | · | · | ·
CC[C@]12c3[nH]c4ccccc4c3CCN1C(=O)C(CC(=O)NC/C=C(\C)CCC=C(C)C)C[C@@H]2C(=O)N1CCN(C(=O)c2ccco2)CC1 (stereo partly drawn) | 7 | 1 | -1 | 1 | + | 93
